MC4R barr agon = MC4R agonists recruiting beta-arrestin, primary screen, cell-based, luminescence, agonist arm of biased-ligand search; 360,000 tested, 0.98% active; AID 540308, 2011; activation, % at 8.9 µM; U2OS MC4R beta-arrestin complementation; percent of melanotan II response, DMSO zero; Melanocortin receptor 4 (Homo sapiens), P32245;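 active = activation above a per-plate cutoff, the mean activation of sample wells on that plate plus 3 SD, cut at about 8% in these data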
Target sequence (P32245 whole entry, looked up): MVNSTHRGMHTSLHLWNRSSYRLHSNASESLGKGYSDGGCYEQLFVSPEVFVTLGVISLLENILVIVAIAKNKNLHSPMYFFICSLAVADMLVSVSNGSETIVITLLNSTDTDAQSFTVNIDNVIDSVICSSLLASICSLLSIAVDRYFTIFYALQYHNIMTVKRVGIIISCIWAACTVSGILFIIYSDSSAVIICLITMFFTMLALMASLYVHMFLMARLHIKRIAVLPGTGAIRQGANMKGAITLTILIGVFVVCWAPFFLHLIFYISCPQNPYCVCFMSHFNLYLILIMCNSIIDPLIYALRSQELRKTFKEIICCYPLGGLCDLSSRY
MC4R antag cAMP = MC4R antagonists of cAMP signaling, primary screen, cell-based, TR-FRET, antagonist arm of biased-ligand search; MC4R-expressing cells, MTII-stimulated cAMP, LANCE TR-FRET; inhibition, % at 6.5 µM; 360,000 tested, 0.48% active;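 active = inhibition above its plate's cutoff, the mean of tested wells on that plate plus 3 SD, cut at about 29% in these data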
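Assay system: human MC4R-expressing U2OS cells; reagent: Melanotan II stimulation of cells; dosing: 6.5 µM single dose; timing: compound 30 min, challenge 1 h, detection 1 h; signal: TR-FRET cAMP assay; replicates: one well per compound, no replicates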
HTR5A inv ctr = HTR5A inverse agonists in luminescence cell assay, primary screen, counter-screen for OPRM1-OPRD1 heterodimer inverse agonist project, full-deck HTS; inhibition, % at 9.3 µM; 5-hydroxytryptamine receptor 5A (Homo sapiens), P47898; AID 504634, 2011; HTR5A cell line, inverse agonism; 340,000 tested, 0.083% active; in the data active = inhibition mostly above about 23%, no sharp cut-off; inactive = mostly below about 18%
OPRM1-OPRD1 inv = inverse agonists of MOR-DOR heterodimerization, primary screen, cell-based, luminescence; Mu-type opioid receptor (Homo sapiens) + Delta-type opioid receptor (Homo sapiens), …; cell-based MOR-DOR heterodimer luminescence, inverse agonism; inhibition, % at 9.3 µM; 340,000 tested, 0.21% active; AID 504357, 2011; in the data active = inhibition above about 22%, passing the limit was not always enough
OPRM1-OPRD1 ag = agonists of OPRM1-OPRD1 heterodimerization, primary screen, cell-based, luminescence; cells; AID 504326, 2011; 340,000 tested, 0.3% active; activation, % at 9.3 µM; Mu-type opioid receptor (Homo sapiens) + Delta-type opioid receptor (Homo sapiens), …; in the data active = activation above about 18%
HTR5A ag = HTR5A agonists in luminescence cell assay, primary screen, counter-screen for OPRM1-OPRD1 heterodimer agonist project, full-deck HTS; 5-hydroxytryptamine receptor 5A (Homo sapiens), P47898; cell-based; activation, % at 9.3 µM; 340,000 tested, 0.61% active; in the data active = activation mostly above about 9.5%, no sharp cut-off; inactive = mostly below about 7.6%
MC4R barr ag = MC4R beta-arrestin agonists, retest, confirmation, cell-based, luminescence, U2OS; 2,400 tested, 31% active; AID 602192, 2012; U2OS MC4R beta-arrestin recruitment; scaled DMSO 0%, Melanotan II 100%; shares compounds with MC4R barr agon; activation, % at 8.9 µM;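 active = mean activation across replicates above the hit cutoff set in the earlier primary screen, cut at about 8% in these data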
MOR DOR agonist = agonists of MOR-DOR heterodimerization, counter-screen for MC4R biased agonist project, cell-based, luminescence | shares compounds with MC4R barr agon | U2OS PathHunter beta-arrestin, beta-gal luminescence; percent of deltorphin B response, DMSO zero | activation, % at 9.2 µM | 2,400 tested, 5.8% active | AID 602194, 2012;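 active = mean activation across replicates exceeds the hit threshold derived in the earlier primary screen, cut at about 18% in these data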
Hits are given with their value; 0 = inactive; - = not tested or not shown. An excerpt weighted towards active compounds, which were near 2.4% of everything screened.

SMILES	MC4R barr agon	MC4R antag cAMP	HTR5A inv ctr	OPRM1-OPRD1 inv	OPRM1-OPRD1 ag	HTR5A ag	MC4R barr ag	MOR DOR agonist
CN(CCc1ccccc1)C(=O)c1ccc(NC(=O)Cc2ccc(NC(=O)C3CCN(C(=O)c4ccccc4)CC3)cc2)cc1	0	0	0	0	0	0	-	-
Cc1nc(-c2cccc(NC(=O)c3cccc(S(=O)(=O)N4CCCC4)c3)c2)cs1	0	0	0	0	0	0	-	-
CCN(CC)c1ccc(S(=O)(=O)N2CCOCC2)cc1NC(=O)CSc1nncs1	0	0	0	0	0	0	-	-
CCOC(=O)C1CCCN(C(=O)c2ccc(OC)c([N+](=O)[O-])c2)C1 (stereo unspecified)	0	0	0	0	0	0	-	-
O=C(Cc1cccs1)N1CCN(c2ccc([N+](=O)[O-])cc2)CC1	0	0	0	0	0	0	-	-
NC(Cc1ccc(C(F)(F)F)cc1)c1csc(NC(=O)Nc2ccccc2)n1 (stereo unspecified)	19	0	-	-	-	-	19	0
O=C(CCc1ccccc1)N/N=C/c1cc(Br)ccc1O	15	0	0	0	0	0	0	0
Cn1c(/C=C/c2ccccc2)nc2ccccc2c1=O	0	0	0	0	0	0	-	-
Cc1ccc(N=Nc2ccc(O)c3ncccc23)cc1C	0	0	0	0	0	0	-	-
CC(/C=C1\SC(=S)N(CCC(=O)Nc2ccc(O)cc2)C1=O)=C\c1ccccc1	22	0	0	0	0	0	13	0
S=c1[nH]nc(-c2ccccc2)n1/N=C/c1ccc(-c2ccccc2Cl)o1	12	0	0	0	0	0	0	0
COc1cccc(CN(Cc2ccccc2F)S(=O)(=O)c2ccc(S(=O)(=O)NCc3ccccc3)cc2)c1	22	0	0	0	0	0	0	0
COc1cc(OC)cc(OC(=O)C2CCN(C(=O)c3ccc(F)cc3)CC2)c1	0	0	0	0	0	0	-	-
O=C1N/C(=N\N=C\c2cccs2)SC1Cc1ccc(Cl)cc1 (stereo unspecified)	15	0	0	0	0	0	0	0
O=C(Nc1ccc(OC(F)(F)C(F)F)c(NC(=O)c2ccc(F)cc2)c1)c1ccc(F)cc1	12	0	0	0	0	0	0	0
Cc1[nH][nH]c(=O)c1N=Nc1ccc(S(N)(=O)=O)cc1	0	0	-	-	-	-	-	-
NC(Cc1ccc(F)cc1)c1csc(Nc2ccc(C(=O)c3ccccc3)cc2)n1 (stereo unspecified)	13	0	-	-	-	-	19	24
Cc1ccc(N=Nc2ccc(O)c3ncccc23)cc1	11	0	0	0	0	0	0	0
COc1ccc(-c2nc(=S)c3ccc4ccccc4c3[nH]2)cc1	12.3	0	0	0	0	0	0	0
Cc1nc2c(sc(=S)n2Cc2ccco2)c(=O)n1CC(=O)Nc1ccc(F)cc1	15	0	0	0	0	0	0	0
COc1cccc(OC)c1C(=O)N1CCNCC1	0	0	0	0	0	0	-	-
COc1cccc(/C=C2/SC(=S)N(CCCC(=O)Nc3ccc(O)cc3)C2=O)c1	9.9	0	0	0	0	0	20	0
C[C@H]1CN([C@@H](C)CO)C(=O)CCCn2cc(nn2)CO[C@@H]1CN(C)S(C)(=O)=O	0	0	-	-	-	-	-	-
Brc1ccc(C2=NC(Cc3ccccc3)CO2)cc1 (stereo unspecified)	0	0	0	0	0	0	-	-
NC(=O)c1c(NC(=O)C2COc3ccccc3O2)sc2c1CCN(Cc1ccccc1)C2 (stereo unspecified)	14	0	0	0	0	0	0	0
SMILES	MC4R barr agon	MC4R antag cAMP	HTR5A inv ctr	OPRM1-OPRD1 inv	OPRM1-OPRD1 ag	HTR5A ag	MC4R barr ag	MOR DOR agonist
NC(Cc1ccc(Cl)cc1)c1csc(Nc2ccc(C(F)(F)F)cn2)n1 (stereo unspecified)	0	0	-	-	-	-	-	-
Cc1ccc(NC(=O)Cc2nnc(SCC(=O)NC3CCCC3)n2C)cc1C	0	0	0	0	0	0	-	-
CCCc1cc(-c2[nH]ncc2-c2ccc3c(c2)OCCCO3)c(O)cc1O	12	0	0	0	0	0	11	0
CN(CCOc1ccc(Cl)cc1)C(=O)CNS(=O)(=O)c1ccc(N(C)C)c([N+](=O)[O-])c1	0	0	0	0	0	0	-	-
Cc1[nH][nH]c(=O)c1C(c1ccc(Cl)cc1)c1c(C)[nH][nH]c1=O	0	0	0	0	0	0	-	-
COC(=O)c1ccc(CNC(=O)c2ccc3c(c2)S(=O)(=O)N=C2CCCCCN23)cc1	0	0	0	0	0	0	-	-
C=CCSc1nnc(NC(=O)C2CC(=O)N(Cc3ccc(C)cc3)C2)s1 (stereo unspecified)	0	0	0	0	0	0	-	-
O=C(CCN1C(=O)/C(=C/c2cccs2)SC1=S)Nc1ccc(O)cc1	11	0	0	0	0	0	0	0
O=C(Nc1ccc2c(c1)Cc1ccccc1-2)c1cc2ccccc2o1	13	0	0	0	0	0	0	0
O=C(Nc1cccc(O)c1)c1cc2nc(-c3ccccc3)cc(-c3ccccc3)n2n1	12	0	0	0	0	0	0	0
Cc1ccc(/C=C2\SC(=S)N(CCC(=O)NNS(=O)(=O)c3ccccc3)C2=O)cc1	47	0	0	0	0	0	0	0
Cc1ccc(C)c(NC(=O)CSc2nnc(C3CCCCC3)o2)c1	0	0	0	0	0	0	-	-
O=C(NCc1ccco1)C1CCN(S(=O)(=O)c2cccc3cccnc23)CC1	0	0	0	0	0	0	-	-
COc1ccc(S(=O)(=O)NNC(N)=S)cc1	0	0	0	0	0	0	-	-
Cc1nc(NC(=O)/C=C/c2ccccc2)sc1C(=O)Nc1cccc(Cl)c1	12	0	0	0	0	0	0	0
O=C(c1ccccc1)c1ccc2nc(-c3ccc(NC(=O)c4ccccc4F)cc3)[nH]c2c1	12	0	0	0	0	0	0	0
N#Cc1cn(-c2ccccc2)nc1-c1ccccc1	11.5	0	0	0	0	0	0	0
O=C(CCCCCn1c(=S)[nH]c2ccccc2c1=O)NCc1ccc2c(c1)OCO2	10	0	0	0	0	0	0	0
